Tests used:
MDCK = assay: Cytotoxicity against MDCK cells after 48 hrs by methylene blue dye-based spectroscopy relative to control; format: cell-based, Canis lupus familiaris; settings: dog
In short: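 MDCK cells. CC50 is the compound concentration that kills half of the cell population.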

[1] = Inhibition of influenza A virus H1N1 endonuclease N-terminal domain of PA-subunit expressed in Escherichia coli BL21(DE3) using FAM-AAT CGC AGG CAG CAC TC-TAM as substrate by FRET assay
In short: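 Recombinant PA_N construct from pH1N1 2009 influenza in a FRET read-out of endonuclease cleavage. Compounds were first screened at 200 μM, then run in dose-response to derive IC50.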

Influenza A virus = assay: Antiviral activity against Influenza A virus (A/Puerto Rico/8/1934(H1N1)) infected in MDCK cells assessed as inhibition of virus-induced cytopathic effect after 48 hrs by CellTitre-Glo assay; format: functional, organism-based
In short: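 MDCK cells infected with PR8 H1N1. IC50 is the compound concentration at which half of the infected cells survive. Only compounds with CC50 above 50 μM in MDCK cells were tested.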

[2] = Influenza A virus, A/Puerto Rico/8/1934(H1N1), MDCK, 48 h, read-out: IC50

Row | Compound | CC50 (MDCK; read-out: CC50) [µM] | IC50 [1] [µM] | IC50 (Influenza A virus; [2]) [µM] | IC50 (Influenza A virus; mdck) | CC50 (MDCK)
1 | O=C(Cc1ccccc1)c1ccc(O)c(O)c1O | 18.1 | 1.5 | – | – | –
2 | O=C(N/N=C\c1cccc(Cl)c1Cl)c1ccc(O)c(O)c1 | 6.8 | 0.7 | – | – | –
3 | Cc1ccccc1/C=N\NC(=O)c1ccc(O)c(O)c1 | > 50 | 1.9 | > 50 | – | –
4 | COc1ccccc1N1CCN(/N=C/c2ccc(O)c(O)c2)CC1 | 13 | 2 | – | – | –
5 | C/C(=N/NC(=O)c1ccc(O)c(O)c1)c1ccc(C)cc1 | > 50 | 2.1 | > 50 | – | –
6 | O=C(N/N=C\c1ccc(/C=N/NC(=O)c2ccc(O)c(O)c2)cc1)c1ccc(O)c(O)c1 | – | 23 | – | ND(Insoluble) | ND(Insoluble)
7 | O=C1CC2(CCCCC2)Oc2c1ccc(O)c2O | > 100 | 8 | > 100 | – | –
8 | CC(=O)N1CCC2(CC1)CC(=O)c1ccc(O)c(O)c1O2 | > 100 | 46 | > 100 | – | –
9 | O=C(Cc1ccccc1Cl)c1ccc(O)c(O)c1O | > 50 | 5 | > 50 | – | –
10 | Cc1ccccc1CC(=O)c1ccc(O)c(O)c1O | 21 | 11 | – | – | –
11 | O=C(N/N=C\c1ccccc1Cl)c1cc(O)c(O)c(O)c1 | > 100 | 14 | 18 | – | –
12 | COc1ccc(NC(=O)/C(O)=C/C(=O)c2ccc(C)cc2)cc1 | > 50 | 0.6 | > 50 | – | –
13 | COc1ccc(NC(=O)/C(O)=C/C(=O)c2ccc(Cl)cc2)cc1 | > 100 | 0.74 | > 50 | – | –
14 | O=C(/N=C1/C(=O)Nc2ccc(Br)cc21)/C(O)=C/C(=O)c1ccc(Cl)cc1 | > 50 | 23 | – | – | –
15 | Cc1ccc(C(=O)/C=C(O)/C(O)=C/C(=O)c2ccc(C)cc2)cc1 | > 50 | 6 | 23 | – | –
16 | O=C(/C=C(O)/C(O)=C/C(=O)c1ccc(Cl)cc1)c1ccc(Cl)cc1 | > 100 | 11.7 | > 50 | – | –

Source: ChEMBL document CHEMBL3108673, “Computation-guided discovery of influenza endonuclease inhibitors” (ACS Med Chem Lett, 2014)
